Measurements taken from ChEMBL document CHEMBL4325846, “An investigation on 4-thiazolidinone derivatives as dual inhibitors of aldose reductase and protein tyrosine phosphatase 1B, in the search for potential agents for the treatment of type 2 diabetes mellitus and its complications” (Bioorg Med Chem Lett, 2018).
Activity calls are given as the source filed them. No cut-off for these calls is given here.

Columns and labels:
[1] = molecular target: T1, Aldo-keto reductase family 1 member B1 (Homo sapiens, UniProt P15121); assay: Inhibition of human recombinant aldose reductase expressed in Escherichia coli BL21 (DE3) pLysS assessed as reduction in NADPH oxidation using L-idose as substrate
[2] = molecular target: T2, Tyrosine-protein phosphatase non-receptor type 1 (Homo sapiens, UniProt P18031); assay: Inhibition of human full-length GST-fused PTP1B expressed in bacterial expression system using pNPP as substrate
T2 sequence (P18031 whole entry): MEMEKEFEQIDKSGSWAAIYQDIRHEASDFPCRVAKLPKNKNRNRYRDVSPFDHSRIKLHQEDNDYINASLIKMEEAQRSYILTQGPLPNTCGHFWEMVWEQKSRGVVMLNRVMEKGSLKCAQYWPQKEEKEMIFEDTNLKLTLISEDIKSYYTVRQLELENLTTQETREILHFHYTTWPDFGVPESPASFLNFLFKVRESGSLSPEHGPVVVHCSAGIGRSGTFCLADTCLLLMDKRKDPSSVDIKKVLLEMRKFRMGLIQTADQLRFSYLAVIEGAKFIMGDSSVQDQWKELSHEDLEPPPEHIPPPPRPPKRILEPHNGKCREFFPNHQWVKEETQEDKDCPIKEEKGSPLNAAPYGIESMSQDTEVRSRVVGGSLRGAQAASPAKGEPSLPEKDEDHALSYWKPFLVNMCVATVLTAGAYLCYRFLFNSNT
Method in brief: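 Human recombinant PTP1B activity measured with p-nitrophenyl phosphate as substrate and sodium metavanadate as reference inhibitor. IC50 values are reported as mean ± S.E.M.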

[3] = molecular target: T1, Aldo-keto reductase family 1 member B1; assay: Uncompetitive inhibition of human recombinant aldose reductase expressed in Escherichia coli BL21(DE3)pLysS assessed as dissociation constant of enzyme-inhibitor-substrate complex using L-idose as substrate by Morrison's plot analysis
Method in brief: (§1)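 Purified human AR (7 mU) activity was measured across inhibitor concentrations at L-idose 2.1, 3.1, 4.1, 8.3 and 16.6 mM. Data were fitted to the Morrison equation to give Ki app at each substrate level. Ki app versus substrate was then fitted by nonlinear regression to a general tight-binding inhibition model.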

[4] = molecular target: T2, Tyrosine-protein phosphatase non-receptor type 1; assay: Non-competitive inhibition of human full-length GST-fused PTP1B expressed in bacterial expression system assessed as dissociation constant of enzyme-inhibitor-substrate complex using pNPP as substrate by Michaelis-Menten plot analysis
Method in brief: (§2)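 Human recombinant PTP1B with pNPP, rates measured over varied substrate levels at inhibitor 0–30 µM (steps of 10 µM, or 0/3/6/9 µM). Double-reciprocal plots were drawn, and secondary plots of Km/Vmax versus inhibitor concentration were used. Data are mean ± S.E.M. (n = 3).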

[5] = molecular target: T1, Aldo-keto reductase family 1 member B1; assay: Reversible inhibition of human recombinant aldose reductase expressed in Escherichia coli BL21(DE3)pLysS assessed as enzyme activity recovery at 0.25 to 2 uM using L-idose as substrate relative to control; set-up: scale not given: the % may be the effect or the level left
[6] = molecular target: T1, Aldo-keto reductase family 1 member B1; assay: Uncompetitive inhibition of human recombinant aldose reductase expressed in Escherichia coli BL21(DE3)pLysS assessed as dissociation constant of enzyme-inhibitor complex using L-idose as substrate by Morrison's plot analysis; method in brief: as §1
[7] = molecular target: T2, Tyrosine-protein phosphatase non-receptor type 1; assay: Non-competitive inhibition of human full-length GST-fused PTP1B expressed in bacterial expression system assessed as dissociation constant of enzyme-inhibitor complex using pNPP as substrate by Michaelis-Menten plot analysis; method in brief: as §2
[8] = molecular target: T3, Tyrosine-protein phosphatase non-receptor type 1 (Homo sapiens) (UniProt P18031); assay: Reversible inhibition of human full-length GST-fused PTP1B expressed in bacterial expression system using pNPP as substrate after 60 mins
T3 sequence (whole entry): T2 sequence (P18031 whole entry)
Method in brief: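 PTP1B was preincubated with a saturating inhibitor concentration for 60 min at 37°C. The mixture was then diluted in assay buffer and residual pNPP-hydrolysing activity was measured.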

[9] = molecular target: T3, Tyrosine-protein phosphatase non-receptor type 1 (Homo sapiens); assay: Inhibition of human full-length GST-fused PTP1B expressed in bacterial expression system at 300 uM using pNPP as substrate relative to control
[10] = molecular target: T2, Tyrosine-protein phosphatase non-receptor type 1; assay: Mixed non-competitive inhibition of human full-length GST-fused PTP1B expressed in bacterial expression system assessed as assessed as dissociation constant of enzyme-inhibitor complex using pNPP as substrate by double reciprocal plot analysis
Method in brief: (§3)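 Human recombinant PTP1B with pNPP. Rates were measured over varied substrate levels at inhibitor 0, 2, 4 and 6 µM. […] Data are mean ± S.E.M. (n = 3).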

[11] = molecular target: T2, Tyrosine-protein phosphatase non-receptor type 1; assay: Mixed non-competitive inhibition of human full-length GST-fused PTP1B expressed in bacterial expression system assessed as assessed as dissociation constant of enzyme-inhibitor-substrate complex using pNPP as substrate by double reciprocal plot analysis; method in brief: as §3

| SMILES | IC50 [1] [µM] | IC50 [2] [µM] | other results |
| --- | --- | --- | --- |
| COc1ccc(/C=C2\SC(=S)N(CC(=O)O)C2=O)cc1OCC(N)=O | 0.139 | 679 |  |
| O=C(O)CN1C(=O)S/C(=C\c2cccc(OCCc3ccccc3)c2)C1=O | 0.276 | 12.4 | Ki [3]: 0.016 µM; Ki [4]: 13.1 µM; Activity [5]: 70%; Ki [6]: > 0.5 µM; Ki [7]: 13.1 µM; inhibition [8]: Active |
| O=C(O)CN1C(=O)/C(=C/c2ccc(OCCc3ccccc3)cc2)SC1=S | 0.104 | 49.4 |  |
| O=C(O)CN1C(=O)/C(=C/c2cccc(OCc3ccccc3)c2)SC1=S | 0.053 | 43.1 |  |
| O=C(O)CN1C(=O)/C(=C/C=C/c2ccccc2)SC1=S | 0.125 | 171 |  |
| O=C(O)CN1C(=O)/C(=C/c2ccc(OCc3ccccc3)cc2)SC1=S | 0.052 | 56 |  |
| NC(=O)COc1ccc(/C=C2\SC(=S)N(CC(=O)O)C2=O)cc1 | 0.194 |  | inhibition [9]: 10% |
| NC(=O)COc1cccc(/C=C2\SC(=S)N(CC(=O)O)C2=O)c1 | 0.064 | 716 |  |
| O=C(O)CN1C(=O)/C(=C/c2ccc(Oc3ccccc3)cc2)SC1=S | 0.06 | 63.9 |  |
| COc1cc(/C=C2\SC(=S)N(CC(=O)O)C2=O)ccc1OCC(N)=O | 0.228 | 378 |  |
| O=C(O)CN1C(=O)/C(=C/c2cccc(OCCc3ccccc3)c2)SC1=S | 0.056 | 32.5 | Ki [3]: 0.0062 µM; Ki [4]: 12 µM; Activity [5]: 70%; Ki [6]: > 0.3 µM; Ki [7]: 12 µM; inhibition [8]: Active |
| COc1cccc(/C=C2\SC(=S)N(CC(=O)O)C2=O)c1 | 0.078 |  |  |
| O=C(O)CN1C(=O)S/C(=C\c2ccc(OCCc3ccccc3)cc2)C1=O | 0.364 | 63.8 |  |
| COc1cc(/C=C2\SC(=S)N(CC(=O)O)C2=O)ccc1OCc1ccccc1 | 0.04 | 54.1 |  |
| COc1cc(/C=C2\SC(=O)N(CC(=O)O)C2=O)ccc1OCc1ccccc1 | 0.323 | 151 |  |
| COc1cc(/C=C2\S/C(=N\c3ccccc3)N(CC(=O)O)C2=O)ccc1OCc1ccccc1 | 1.41 | 10.6 | Ki [10]: 7.6 µM; Ki [11]: 40.6 µM |
| O=C(O)CN1C(=O)/C(=C/c2cccc(Oc3ccccc3)c2)SC1=S | 0.025 | 86.8 |  |
